Screens from PubChem.
DNMT1 block: DNMT1 (human) enzyme inhibition; P26358; DNMT1 molecular beacon, Hinp1I cleavage, fluorescence; inhibition (reported as % activation of signal), % at 10 µM; hit rate 0.83% among 360,000; in the data active means inhibition above about 50%
Scp1 inh: inhibitors of human Scp-1 phosphatase. Q9GZU7. hit rate 0.88% among 340,000. Recombinant Scp1, phosphopeptide, malachite green phosphate absorbance. AID 493091. inhibition, % at 20 µM;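 active means inhibition above about 50% at 20 µM, limit read from the data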
Target sequence (Q9GZU7 76-261 limits assumed): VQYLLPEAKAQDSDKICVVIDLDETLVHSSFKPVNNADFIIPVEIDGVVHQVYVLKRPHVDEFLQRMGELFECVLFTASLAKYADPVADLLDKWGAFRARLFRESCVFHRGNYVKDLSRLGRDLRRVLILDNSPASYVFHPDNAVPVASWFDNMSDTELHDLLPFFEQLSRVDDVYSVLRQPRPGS
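Test system: SCP-1 phosphatase catalytic domain, residues 76-261; measured by: colorimetric phosphate reagent with accelerator and stabiliser, absorbance at 630 nm; timing: enzyme reaction 45 min at room temperature, colour 5 min, stabilisation 30 min; also added: Phosphorylated 17-residue peptide substrate; compound dosing: one concentration, 20 µM, with 1.0% DMSO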
SUMO1 PPI mod: modulators of human SUMO1-mediated protein-protein interactions; SUMO1 binding to a labelled peptide, TR-FRET, 1 h; inhibition, % at 20 µM; hit rate 0.33% among 360,000; AID 602429; in the data active means inhibition above about 37%
LMPTP inh: blocks human LMPTP phosphatase; hit rate 0.22% among 360,000; recombinant LMPTP-A, OMFP fluorogenic substrate, fluorescence intensity; P24666; AID 651560; inhibition, % at 20 µM;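 active means compounds that cut the enzyme signal by at least half of the control window in the single-dose screen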
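Test system: LMPTP-A, protein tyrosine phosphatase of low molecular weight; Input: 0.625 nM enzyme; Incubation: 50 min dark incubation at room temperature; Signal: endpoint fluorescence intensity from OMFP dephosphorylation; Read-out basis: % inhibition versus control wells.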
STEP block: blocks human striatal-enriched tyrosine phosphatase; recombinant STEP, OMFP fluorogenic substrate, fluorescence; inhibition, % at 20 µM; hit rate 0.25% among 360,000; AID 588621;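 active means inhibition at 20 µM, scaled per plate between control wells, above about 37%, limit read from the data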
Target sequence (P54829 whole entry, looked up): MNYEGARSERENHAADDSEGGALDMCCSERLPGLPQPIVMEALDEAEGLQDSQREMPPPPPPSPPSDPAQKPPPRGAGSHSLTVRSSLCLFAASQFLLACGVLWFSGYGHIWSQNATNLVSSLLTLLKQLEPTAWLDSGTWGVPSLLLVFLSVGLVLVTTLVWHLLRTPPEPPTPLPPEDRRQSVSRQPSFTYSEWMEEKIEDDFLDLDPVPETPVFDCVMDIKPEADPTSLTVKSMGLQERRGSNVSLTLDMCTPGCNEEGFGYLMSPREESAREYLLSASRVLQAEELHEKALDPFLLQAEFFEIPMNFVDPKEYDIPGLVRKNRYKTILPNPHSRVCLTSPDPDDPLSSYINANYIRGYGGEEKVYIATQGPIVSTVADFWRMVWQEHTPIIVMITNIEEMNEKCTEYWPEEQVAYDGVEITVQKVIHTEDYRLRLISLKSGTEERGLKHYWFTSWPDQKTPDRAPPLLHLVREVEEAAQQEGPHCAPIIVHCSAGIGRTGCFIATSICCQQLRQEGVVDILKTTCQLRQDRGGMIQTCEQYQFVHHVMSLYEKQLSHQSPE
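Assay system: isolated STEP enzyme / Timing: 20 min at room temperature, dark / Doses: 20 µM, 1% DMSO / Technique: fluorescence intensity, excitation 480 nm, emission 540 nm / Reagent: fluorogenic phosphatase substrate OMFP at 25 µM final / Measure: percent inhibition scaled to no-enzyme and uninhibited-enzyme controls, plate-pattern corrected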
CSN deneddyl inh: CSN deneddylation inhibition. inhibition, % at 12.5 µM. AID 651999. hit rate 0.38% among 360,000. Q92905. Purified CSN, SCF-Nedd8-OG deneddylation, fluorescence polarization;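 active means pattern-corrected inhibition above about 35%, with an unprinted fluorescence ratio check between 0.5 and 1.5, limit read from the data, passing the limit was not always enough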
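Test system: purified human Csn5 enzyme expressed in HEK293T cells. Amount: 0.24 nM enzyme. Reagent: SCFSkp2-Nedd8OG substrate at 10 nM final. Schedule: 90 min incubation of compound, enzyme and substrate at room temperature. Detection: fluorescence polarization. Read-out: % inhibition of substrate cleavage by Csn5.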
Scp-1 conf: confirmation of human Scp-1 phosphatase inhibitors; hit rate 61% among 2,500; inhibition, % at 20 µM; AID 540281; shares compounds with Scp1 inh; recombinant SCP-1 catalytic domain, phosphate release, malachite green absorbance
MG interference: interferes with malachite green readout, flagging false Scp-1 hits; shares compounds with Scp1 inh; Colorimetric interference counterscreen, malachite green absorbance 630 nm; apparent inhibition (interference), % at 20 µM; 2,500 tested, under 10 active; AID 540313;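 further: compounds added after enzyme reaction finished so only phosphate colour detection is probed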
Scp-1 Tm shift: Scp-1 (human) binding by thermal shift; shares compounds with Scp1 inh; Recombinant SCP1, Sypro Orange thermal shift Tm; thermal shift relative to vanadate control, % at 40 µM; hit rate 25% among 1,500; AID 540329;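 active means substances whose mean melting-temperature shift, as a percentage of the reference inhibitor's shift, reaches about 5.3%, limit read from the data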
DNMT1 interf DR: shows spectral interference in the DNMT1 beacon assay | shares compounds with DNMT1 block | molecular beacon fluorescence, spectral interference counter-screen | IC50, µM | 200 tested, under 10 active | AID 602382; call rule not given here
DNMT1 confirm: DNMT1 inhibition confirmation, single concentration. shares compounds with DNMT1 block. DNMT1 molecular beacon HinP1I cleavage, fluorescence. inhibition, % at 10 µM. hit rate 8% among 2,300. AID 602385;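 active means average inhibition of at least 30% in the single-concentration confirmation test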
Beacon interf: shows spectral interference in the DNMT1 beacon assay. shares compounds with DNMT1 block. DNMT1 molecular beacon spectral interference counterscreen, fluorescence 485/520. activation (fluorescence interference), % at 10 µM. hit rate 1% among 2,300. AID 602387;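 active means activation of at least 30% at 10 µM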;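 further: DNMT1 catalytic domain with a HinP1I cleavage step and a FAM/dabcyl DNA beacon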
Each line names hits and unclear results; the compound was inactive in the other large screens (follow-up assays come after a bar, where shown). In the library only some 2% were active in any assay of this set; here they are far more common.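 How the source made its calls, unless noted: active means inhibition of at least 30% at 20 µM; inactive means the rest.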

O=C(Nc1sc2c(c1C(=O)O)CCC2)c1ccccc1	DNMT1 block 82.2, Scp1 inh 58.1 | Scp-1 conf 53.8 | MG interference inactive | Scp-1 Tm shift 6.6 | DNMT1 confirm inactive | Beacon interf inactive
COc1cc(NC(=O)c2noc3c2CCC3)c(OC)cc1Cl	DNMT1 block 101.4, Scp1 inh 71.9 | Scp-1 conf 69.7 | MG interference inactive | Scp-1 Tm shift inactive | DNMT1 confirm inactive | Beacon interf inactive
COc1ccc(CNC(=O)c2cncc(Br)c2)cc1	none
O=C(COC(=O)c1cncc(Br)c1)NCc1ccco1	DNMT1 block 102.2, Scp1 inh 88.1, SUMO1 PPI mod 63.2 | Scp-1 conf 54.1 | MG interference inactive | Scp-1 Tm shift inactive | DNMT1 confirm inactive | Beacon interf inactive
O=C(NCc1ccccc1)C(c1ccc(F)cc1)N(C(=O)c1csnn1)C1CC1 (stereo not drawn)	none
CN(CC(=O)Nc1ccccc1Br)C(=O)CCCSc1nc2ccccc2[nH]1	none
COCCCNC(=O)/C(C#N)=C/c1ccc(OCC(=O)O)c(OC)c1	DNMT1 block 89.4, Scp1 inh 57.1 | Scp-1 conf 60.4 | MG interference inactive | Scp-1 Tm shift 7.5 | DNMT1 confirm inactive | Beacon interf inactive
O=C(NCCc1c[nH]c2ccccc12)OCCCCOC(=O)NCCc1c[nH]c2ccccc12	none
CCOc1ccc(N=C2NC(=O)S/C2=C\c2ccc(OC)cc2)cc1	DNMT1 block 63.9, Scp1 inh 61.4 | Scp-1 conf 77.9 | MG interference inactive | Scp-1 Tm shift inactive | DNMT1 confirm inactive | Beacon interf inactive
Cc1ccc(-c2nnn3c2nc(NC(C)C)c2ccccc23)cc1	none
O=C1CC(=O)NC(SCC(=O)Nc2ccccc2[N+](=O)[O-])=N1	DNMT1 block 64.2, Scp1 inh 76.6 | Scp-1 conf 66.6 | MG interference inactive | Scp-1 Tm shift 13.1 | DNMT1 interf DR inactive | DNMT1 confirm 32.9 | Beacon interf inactive
Cc1ccc(S(=O)(=O)NCCC(=O)NCCOc2ccccc2)cc1	none
Cc1ncc([N+](=O)[O-])n1CCOC(=O)c1cc(Cl)cc(Cl)c1N	DNMT1 block 60.5, Scp1 inh 61.6 | Scp-1 conf 68.2 | MG interference inactive | Scp-1 Tm shift 12.0 | DNMT1 confirm inactive | Beacon interf inactive
COc1ccc(NC(=O)c2c3c(nc4ccccc24)CCC3)cc1S(=O)(=O)N1CCOCC1	DNMT1 block 85.8, Scp1 inh 80.8 | Scp-1 conf 58.5 | MG interference inactive | Scp-1 Tm shift 10.6 | DNMT1 confirm inactive | Beacon interf inactive
CCC(=O)C1CCCN(C(=O)c2ccc(OC3CCN(C(=O)c4cccnc4)CC3)cc2)C1 (stereo not drawn)	none
OC(CNCCC1C=Nc2ccccc21)Cn1c2ccc(Cl)cc2c2cc(Cl)ccc21 (stereo not drawn)	none
COCc1cc(C)n(CC(=O)N/N=C/c2ccc(-c3ccc(Cl)c(C(=O)O)c3)o2)c(=O)c1C#N	DNMT1 block 57.6, Scp1 inh 66.3 | Scp-1 conf 63.2 | MG interference inactive | Scp-1 Tm shift inactive | DNMT1 confirm inactive | Beacon interf inactive
CCC(C)(C)c1ccc(OCCCC[n+]2cccc(C)c2)c(C(C)(C)CC)c1	none
Cc1ccc(-n2nc(-c3ccco3)cc2C(=O)O)cc1	DNMT1 block 156.3, Scp1 inh 66.0, CSN deneddyl inh 37.7 | Scp-1 conf 58.4 | MG interference inactive | Scp-1 Tm shift 7.0 | DNMT1 confirm inactive | Beacon interf inactive
O=C1c2cc(Cl)ccc2OC2(CCNCC2)C12CC(c1ccccc1)=NO2 (stereo not drawn)	none
O=C(COC(=O)c1cccs1)NCc1ccco1	DNMT1 block 72.8, Scp1 inh 96.8 | Scp-1 conf 63.9 | MG interference inactive | Scp-1 Tm shift inactive | DNMT1 confirm inactive | Beacon interf inactive
Oc1ccc(-c2csc(Nc3ccccn3)n2)cc1O	none
CCN(CC(=O)N1CCCC1)S(=O)(=O)c1ccc(OC)cc1	none
CC(=O)NC(C)(c1ccccc1)c1nc(/C=C/c2ccccc2)cs1 (stereo not drawn)	none (no result: Scp1 inh)
Cc1ccc(F)c(CNC(=O)C2CCC(=O)N(CCCN3CCCC3=O)C2)c1F (stereo not drawn)	none
O=c1oc2c(CN3CCCCC3)c(O)ccc2cc1-c1nc2ccccc2[nH]1	none
Cc1ccc(S(=O)(=O)Cc2ccc(C(=O)N3CCc4ccccc4C3)o2)cc1	DNMT1 block 81.0, Scp1 inh 75.5 | Scp-1 conf 54.1 | MG interference inactive | Scp-1 Tm shift inactive | DNMT1 confirm inactive | Beacon interf inactive
Cc1cc(C=O)c(C)n1-c1ccc(Cl)c(C(=O)O)c1	DNMT1 block 87.7, Scp1 inh 73.6, STEP block 65.6 | Scp-1 conf 76.1 | MG interference inactive | Scp-1 Tm shift 6.2 | DNMT1 confirm inactive | Beacon interf inactive
Nc1ncnc2c(C3OC(CO)C(O)C3O)scc12 (stereo not drawn)	none
Cc1c(C(=O)O)cccc1-c1ccc(/C=N/n2cnnc2)o1	DNMT1 block 58.5, Scp1 inh 67.5 | Scp-1 conf 37.5 | MG interference inactive | Scp-1 Tm shift inactive | DNMT1 confirm inactive | Beacon interf inactive
Cc1cccc(C(=O)OCC(=O)c2ccc(CC(=O)N3CCOCC3)s2)c1C	DNMT1 block 50.0, Scp1 inh 84.8 | Scp-1 conf 60.5 | MG interference inactive | Scp-1 Tm shift inactive | DNMT1 confirm inactive | Beacon interf inactive
CCOc1ccccc1C(O)C1=CC(=O)c2ccccc2C1=O (stereo not drawn)	DNMT1 block 95.8, Scp1 inh 74.7 | Scp-1 conf 54.1 | MG interference inactive | Scp-1 Tm shift 14.3 | DNMT1 confirm inactive | Beacon interf inactive
O=C(COc1cccnc1[N+](=O)[O-])Nc1ncc(Cl)cc1Cl	DNMT1 block 82.7, Scp1 inh 62.2 | Scp-1 conf 62.6 | MG interference inactive | Scp-1 Tm shift 10.0 | DNMT1 confirm inactive | Beacon interf inactive
